From BindingDB's records for doi:10.1021/jm00053a001 (Merck Sharp and Dohme Research Laboratories, 1993) come the findings set out here.

The structures appear in SMILES notation. Where a SMILES comes first, the peptide text is derived from it.

Assay [1] concerns the target T1, Substance-K receptor (Rattus norvegicus, UniProt P16610).
T1 sequence (P16610 whole entry): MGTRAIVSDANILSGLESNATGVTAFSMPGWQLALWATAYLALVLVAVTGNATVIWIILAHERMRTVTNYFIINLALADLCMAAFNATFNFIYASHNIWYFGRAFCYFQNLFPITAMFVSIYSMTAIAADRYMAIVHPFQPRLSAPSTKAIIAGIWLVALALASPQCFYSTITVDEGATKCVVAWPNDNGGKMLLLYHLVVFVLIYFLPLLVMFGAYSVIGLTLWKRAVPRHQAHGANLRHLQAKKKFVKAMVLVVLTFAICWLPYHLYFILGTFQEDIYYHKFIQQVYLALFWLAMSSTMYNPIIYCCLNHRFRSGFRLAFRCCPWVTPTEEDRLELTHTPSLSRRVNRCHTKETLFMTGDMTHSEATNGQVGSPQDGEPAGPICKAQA
In words: Inhibition of eledoisin binding to NK-2 receptor in rat vas deferens. Put shortly: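 Vas deferens from Sprague-Dawley rats (200–300 g), electrically stimulated contractions with supramaximal rectangular bipolar pulses. Eledoisin log dose-response curves; antagonism taken from rightward shift. pA2 by Schild regression over three or more antagonist concentrations, or apparent pA2 from one antagonist concentration via the standard Schild equation assuming unit slope.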

Assay [2] addresses T2, Neuromedin-K receptor (Rattus norvegicus, UniProt P16177).
T2 sequence (P16177 whole entry): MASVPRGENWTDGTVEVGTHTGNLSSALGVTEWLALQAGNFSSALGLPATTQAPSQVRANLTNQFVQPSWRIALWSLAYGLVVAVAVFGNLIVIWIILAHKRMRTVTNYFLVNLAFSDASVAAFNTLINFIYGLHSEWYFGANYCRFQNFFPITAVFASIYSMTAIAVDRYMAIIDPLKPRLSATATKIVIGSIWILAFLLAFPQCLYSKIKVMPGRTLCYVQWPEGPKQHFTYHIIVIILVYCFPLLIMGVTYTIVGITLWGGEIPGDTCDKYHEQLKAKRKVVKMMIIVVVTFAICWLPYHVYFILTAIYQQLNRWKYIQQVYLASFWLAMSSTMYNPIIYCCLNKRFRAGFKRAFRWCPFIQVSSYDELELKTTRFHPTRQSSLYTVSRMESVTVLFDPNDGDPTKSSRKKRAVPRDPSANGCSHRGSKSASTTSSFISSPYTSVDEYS
In words: Tested for antagonist activity toward NK-3 receptor in rat portal vein against the agonist eledoisin (mean +/-, n=4). Put shortly:
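Rat portal vein longitudinal strips; frequency and amplitude of myogenic contractions recorded. Antagonist activity derived from rightward shift of eledoisin log dose-response curves. pA2 by Schild regression, least squares, three or more antagonist concentrations, or apparent pA2 at a single antagonist concentration assuming unit slope (mean of three or four observations).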

Assay [3] has as its target Substance-P receptor (Cavia porcellus, UniProt P30547). In words: Tested for antagonist activity toward NK-1 receptor in guinea pig ileum against the agonist eledoisin (mean +/-, n=4). Put shortly: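 Guinea pig (male Dunkin-Hartley, 300–400 g) small-intestine longitudinal muscle, isometric contraction in Krebs-Henseleit at 37 °C with atropine, mepyramine, methysergide (each 5 μM) and indomethacin (1 μM). Antagonism measured as rightward shift of log dose-response curves to eledoisin. pA2 from Schild regression (least squares, three or more antagonist concentrations, three or more observations each), or apparent pA2 at a single concentration assuming unit slope (mean of 3–4 observations).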

Substance-P receptor, sequence (P30547 whole entry): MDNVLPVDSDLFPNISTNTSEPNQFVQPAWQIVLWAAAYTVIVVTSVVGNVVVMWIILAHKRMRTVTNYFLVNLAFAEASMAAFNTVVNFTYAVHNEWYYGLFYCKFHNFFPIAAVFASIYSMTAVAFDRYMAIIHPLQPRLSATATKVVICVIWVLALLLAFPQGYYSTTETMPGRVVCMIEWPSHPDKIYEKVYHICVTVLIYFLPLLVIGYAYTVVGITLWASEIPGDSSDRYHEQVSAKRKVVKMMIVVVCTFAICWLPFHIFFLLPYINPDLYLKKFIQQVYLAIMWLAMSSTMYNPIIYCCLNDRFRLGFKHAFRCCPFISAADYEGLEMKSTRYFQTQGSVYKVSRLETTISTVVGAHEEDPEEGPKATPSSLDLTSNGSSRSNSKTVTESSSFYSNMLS

In assay [1], `CSCC[C@@H]1NC(=O)[C@H](CC(C)C)NC(=O)[C@H](Cc2ccccc2)NC(=O)[C@H](Cc2c[nH]c3ccccc23)NC(=O)[C@H](CCC(N)=O)NC1=O` (cyclo(FLMQW)) showed a Kd of 0.631 µM.

Turning to `CSCC[C@H]1NC(=O)[C@H](CC(C)C)NC(=O)[C@@H]2CCCN2C(=O)[C@H](Cc2ccccc2)NC(=O)[C@@H](Cc2c[nH]c3ccccc23)NC(=O)[C@H](CCC(N)=O)NC1=O`, in assay [1], binding was put at a Kd of 15.8 µM.

`CSCC[C@@H]1NC(=O)[C@H](CC(C)C)NC(=O)CNC(=O)[C@H](Cc2ccccc2)NC(=O)[C@H](Cc2c[nH]c3ccccc23)NC(=O)[C@H](CCC(N)=O)NC1=O` (cyclo(FGLMQW)): the Kd in assay [1] was 0.00794 µM; in assay [2], 7.94 µM; in assay [3], 2 µM. Take `CSCC[C@H]1NC(=O)[C@H](CC(C)C)NC(=O)[C@H]2CCCN2C(=O)[C@H](Cc2ccccc2)NC(=O)[C@@H](Cc2c[nH]c3ccccc23)NC(=O)[C@H](CCC(N)=O)NC1=O`: in assay [1], the affinity, expressed as Kd, was 20 µM. In assay [1], `CSCC[C@H]1NC(=O)[C@H](CC(C)C)N2C=CC(NC(=O)[C@H](Cc3ccccc3)NC(=O)[C@@H](Cc3ccccc3)NC(=O)C(CCC(N)=O)NC1=O)C2=O` (some centres not stated) registered a Kd of 15.8 µM.

By Kd is commonly meant the free concentration of one partner at which half of the binding sites on the other are occupied at equilibrium, for simple one-to-one binding. A low value points to tighter binding.
